{
  "source": "paper PMC11926516",
  "about": "(Small Methods, 2024)",
  "key": {"HUVEC monolayers": {"test_system": "HUVEC monolayers", "format": "cell-based, human", "conditions": "0.1 h after MDS stimulation (1 mA/cm^2 for 7 min)"}, "[1]": {"test_system": "major organs (heart, lung, liver, kidney, spleen)", "format": "in vivo, rats", "method_in_brief": "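Major organs (heart, lung, liver, kidney, spleen) were taken at the end of the treatment experiment. They were photographed and weighed (n = 3, one-way ANOVA), then paraffin-embedded, serially sectioned and H&E-stained.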"}, "OVX OP rat models [2]": {"test_system": "OVX OP rat models", "test": "Plasma bone turnover markers PINP and CTX-I by Elisa in OVX rats", "format": "in vivo, Sprague–Dawley rats", "conditions": "n = 5"}, "OVX OP rat models [3]": {"test_system": "OVX OP rat models", "test": "Histology of distal femurs", "format": "in vivo, Sprague–Dawley rats", "method_in_brief": "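Female Sprague–Dawley rats, 12 weeks old, under pentobarbital anaesthesia. Bilateral ovariectomy via dorsal midline incision; sham rats had matching adipose tissue removed. Rats received PBS or PTH by different delivery methods for 4 weeks. Distal femurs were decalcified 3 weeks, paraffin-embedded and serially sectioned. Stains: H&E, Masson, TRAP kit, and IHC for Col1 (1:100), Ocn (1:200) and Ctsk (1:50). Positive cells per bone surface counted, n = 5, one-way ANOVA.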"}, "[4]": {"conditions": "post-SCI, cited from earlier work"}, "[5]": {"conditions": "stated consistent with own SCI-PTH group"}},
  "note": "Where two headings read alike, the source gives them in different places.",
  "data": [
    {"compound": "C[C@@H](N)[C@H]1CC[C@H](C(=O)Nc2ccncc2)CC1", "note": "[Y27632]", "values": [
      {"measurement": "increase in intracellular SFs and disappearance of VE-cadherin fluorescence during the electro-stimulated phase", "setting": "HUVEC monolayers; inhibitor 15 µM", "result": "blocked"}
    ]},
    {"compound": "CC(=O)OCOC(=O)CN(CC(=O)OCOC(C)=O)c1ccccc1OCCOc1ccccc1N(CC(=O)OCOC(C)=O)CC(=O)OCOC(C)=O", "note": "[BAPTA‐AM]", "values": [
      {"measurement": "increase in intracellular SFs and disappearance of VE-cadherin fluorescence during the electro-stimulated phase", "setting": "HUVEC monolayers; inhibitor 20 µM", "result": "blocked"}
    ]},
    {"compound": "Human parathyroid hormone (1–34) [PTH]", "values": [
      {"measurement": "histopathological analysis of visceral organs", "setting": "[1]; MDS-PTH group after one month of PTH treatment, H&E", "result": "no structural disruption"},
      {"measurement": "appearance or weight of major organs", "setting": "[1]; MDS-PTH group compared to SCI-PBS and SCI-PTH groups after one month of PTH treatment, n = 3", "result": "no significant difference"},
      {"measurement": "bone formation marker PINP", "setting": "OVX OP rat models [2]; MDS-PTH group compared to OVX group", "result": "increased notably"},
      {"measurement": "bone resorption marker CTX-I", "setting": "OVX OP rat models [2]; MDS-PTH group compared to SCI-PTH group", "result": "significantly lower"},
      {"measurement": "bone formation marker PINP", "setting": "OVX OP rat models [2]; SCI-PTH group compared to OVX group", "result": "increased notably"},
      {"measurement": "bone formation marker PINP, difference between delivery methods", "setting": "OVX OP rat models [2]; SCI-PTH versus MDS-PTH groups", "result": "no significant difference"},
      {"measurement": "Ctsk+ and Trap+ osteoclasts per bone surface", "setting": "OVX OP rat models [3]; MDS-PTH group compared to SCI-PTH group, IHC and Trap staining, n = 5", "result": "dramatically fewer"},
      {"measurement": "new bone formation (H&E and Masson's staining)", "setting": "OVX OP rat models [3]; MDS-PTH group compared to SCI-PTH group, OVX rats, 40 µg k^−1g once daily for one month", "result": "significantly promoted"},
      {"measurement": "Col+ and OCN+ osteoblasts per bone surface", "setting": "OVX OP rat models [3]; MDS-PTH group compared with OVX group, IHC, n = 5", "result": "more"},
      {"measurement": "Col+ and OCN+ osteoblasts per bone surface", "setting": "OVX OP rat models [3]; SCI-PTH group compared with OVX group, IHC, n = 5", "result": "more"},
      {"measurement": "Col+ and OCN+ osteoblasts per bone surface, difference between delivery methods", "setting": "OVX OP rat models [3]; SCI-PTH versus MDS-PTH groups, IHC, n = 5", "result": "no significant difference"},
      {"measurement": "subcutaneous residue", "setting": "[4]", "result": "approximately 20%"},
      {"measurement": "elimination time", "setting": "[4]; [5]", "result": 4, "unit": "h"},
      {"measurement": "time to plasma Cmax", "setting": "[4]; [5]", "result": 30, "unit": "min"}
    ]},
    {"compound": "N.N.N.N.N.N.N.N.N.N.N.N.N.N.[Cl-].[Cl-].[Cl-].[Cl-].[Cl-].[Cl-].[O-2].[O-2].[Ru+3].[Ru+3].[Ru+4]", "note": "[ruthenium red]", "values": [
      {"measurement": "increase in intracellular SFs and disappearance of VE-cadherin fluorescence during the electro-stimulated phase", "setting": "HUVEC monolayers; inhibitor 20 µM", "result": "blocked"}
    ]}
  ]
}
